From ChEMBL document CHEMBL2331334, “Hybrid furoxanyl N-acylhydrazone derivatives as hits for the development of neglected diseases drug candidates” (Eur J Med Chem, 2013)
Values after ≈ are worked out from the molar mass of the structure shown.

Columns and labels:
[1] = Aqueous stability of the compound in Tris.HCl buffer at pH 8.3 at 1 mM after 24 hrs by spectrophotometric analysis; assay type: physicochemical; conditions: pH 8.3, 24 h, 1000 µM
Procedure, shortened: (§1)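 Compound from DMSO stock, 1 mM final in aqueous buffer (KCl·HCl pH 2, acetate pH 5, Tris·HCl pH 7.4 or 8.3), incubated 37 °C for 24 h. Absorbance spectrum 250–450 nm compared with a freshly prepared, unincubated solution. TLC of ethyl acetate extracts to confirm or exclude decomposition products.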

[2] = Aqueous stability of the compound in KCl.HCl buffer at pH 2 at 1 mM after 24 hrs by spectrophotometric analysis; assay type: physicochemical; conditions: pH 2, 24 h, 1000 µM; procedure, shortened: as §1
[3] = Selectivity index, ratio of IC50 for mouse J774.1 cells to MIC for Mycobacterium tuberculosis H37Rv; assay type: functional
Procedure, shortened: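 Cytotoxicity: J774.1 macrophages in DMEM with 4 mM L-glutamine and 10% heat-inactivated FCS, seeded at 5 × 10^4/well, attached 48 h at 37 °C, 5% CO2. Exposed 48 h to 12.5–400.0 µM compound or vehicle. MTT at 0.1 mg/mL final for 3 h, formazan dissolved in DMSO/glycine buffer pH 10.5, A560 read. IC50 by linear regression, divided by the MIC against the same MTB strain.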

[4] = test system: Plasma; test: Metabolic stability in human plasma at pH 3 at 40 uM after 3 hrs; assay type: ADME, cell-free; conditions: pH 3, 3 h
[5] = Aqueous stability of the compound in acetate buffer at pH 5 at 1 mM after 24 hrs by spectrophotometric analysis; assay type: physicochemical; conditions: pH 5, 24 h, 1000 µM; procedure, shortened: as §1
[6] = test system: Mycobacterium tuberculosis; test: Antimycobacterial activity against Mycobacterium tuberculosis H37Rv assessed as growth inhibition after 5 days by MTT assay; assay type: functional; conditions: 120 h
Procedure, shortened: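 MTB inoculum made from 20–30-day slant growth in Tween 80/0.2% BSA, adjusted to McFarland No. 1, then diluted in 7H9GC broth (Middlebrook 7H9, glycerol, Casitone, OADC). Final inoculum about 1.2 × 10^6 CFU/mL. Compounds taken from DMSO stock to final 0.4–25 in broth, with a DMSO control. Plates run 5 days at 37 °C, then tetrazolium (MTT)–Tween 80 added for a further 24 h at 37 °C. Read-out is MIC.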

[7] = Selectivity index, ratio of IC50 for mouse J774.1 cells to IC50 for amastigote stage of Trypanosoma cruzi Tulahuen C4; assay type: toxicity; conditions: read-out: Ratio IC50
[8] = test system: Trypanosoma cruzi; test: Trypanosomicidal activity against axenic epimastigote stage of Trypanosoma cruzi Tulahuen 2 assessed as growth inhibition; assay type: functional, organism-based
Procedure, shortened: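 Tulahuen 2 epimastigotes grown axenically at 28 °C in BHI-tryptose with 5% FCS, harvested late log phase, 3×10^6/mL in 24-well plates. Compound added from DMSO stock (≤1% DMSO). Growth as A590 at day 0 and day 5; % inhibition from blank-corrected absorbances; ID50 = concentration halving absorbance relative to untreated controls.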

[9] = Cytotoxicity against mouse J774.1 cells assessed as cell viability after 48 hrs by MTT assay; assay type: cell-based; conditions: J774.1, 48 h
Procedure, shortened: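 J774.1 macrophages in DMEM with 4 mM L-glutamine and 10% heat-inactivated FCS, 5×10^4 cells/well, attached 48 h at 37 °C, 5% CO2. Exposed 48 h to compounds (12.5–400.0 µM) or vehicle. MTT 0.1 mg/mL final, 3 h at 37 °C; formazan dissolved in DMSO/glycine buffer pH 10.5, A560. IC50 by linear regression versus solvent control.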

[10] = Aqueous stability of the compound in Tris.HCl buffer at pH 7.4 at 1 mM after 24 hrs by spectrophotometric analysis; assay type: physicochemical; conditions: pH 7.4, 24 h, 1000 µM; procedure, shortened: as §1
[11] = test system: Trypanosoma cruzi; test: Trypanosomicidal activity against amastigote stage of Trypanosoma cruzi Tulahuen C4 transfected with beta-D-galactosidase infected in african green monkey Vero cells assessed as growth inhibition incubated 5 days prior to beta-D-galactopyranoside addition measured after 4 to 5 hrs by colorimetric assay; assay type: functional, organism-based
Procedure, shortened: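 VERO monolayer in phenol red-free RPMI 1640 with 10% FCS, infected with 5×10^4 LacZ-transfected Tulahuen C4 trypomastigotes/well, 24 h at 37 °C, 5% CO2. Compounds added for 5 days. CPRG substrate added, 4–5 h at 37 °C, A570. Actives (>50% inhibition) retested in duplicate at 10.0–0.16; IC50 by logarithmic regression versus untreated control.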

[12] = test system: Salmonella typhimurium; test: Mutagenicity in Salmonella typhimurium TA98 at 3.1 to 250 ug/plate in presence of S9 fraction; assay type: toxicity, organism-based; conditions: salmonella enterica subsp. enterica serovar typhimurium
Procedure, shortened: (§2)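 Direct plate incorporation with S. typhimurium TA98 on minimal glucose agar (Vogel-Bonner E, 40% glucose). Compounds in DMSO assayed in triplicate at doses starting from the highest non-toxic dose, with or without Aroclor-treated mouse liver S9. Controls: DMSO, 4-nitro-o-phenylenediamine (−S9), 2-aminofluorene (+S9). Revertants counted manually; mutagenic if ≥2× negative control at two consecutive doses.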

[13] = Selectivity index, ratio of IC50 for african green monkey Vero cells to IC50 for amastigote stage of Trypanosoma cruzi Tulahuen C4; assay type: toxicity, cell-based; conditions: read-out: Ratio IC50
[14] = test system: Salmonella typhimurium; test: Mutagenicity in Salmonella typhimurium TA98 at 3.1 to 250 ug/plate in absence of S9 fraction; assay type: toxicity, organism-based; conditions: salmonella enterica subsp. enterica serovar typhimurium; procedure, shortened: as §2
[15] = test system: Salmonella typhimurium; test: Mutagenicity in Salmonella typhimurium TA98 at 4.9 to 400 ug/plate in absence of S9 fraction; assay type: toxicity, organism-based; conditions: salmonella enterica subsp. enterica serovar typhimurium; procedure, shortened: as §2
[16] = test system: Salmonella typhimurium; test: Mutagenicity in Salmonella typhimurium TA98 at 4.9 to 400 ug/plate in presence of S9 fraction; assay type: toxicity, organism-based; conditions: salmonella enterica subsp. enterica serovar typhimurium; procedure, shortened: as §2
[17] = test system: Salmonella typhimurium; test: Mutagenicity in Salmonella typhimurium TA98 at 150 ug/plate in absence of S9 fraction; assay type: toxicity, organism-based; conditions: salmonella enterica subsp. enterica serovar typhimurium; procedure, shortened: as §2
[18] = test system: Salmonella typhimurium; test: Mutagenicity in Salmonella typhimurium TA98 at 150 ug/plate in presence of S9 fraction; assay type: toxicity, organism-based; conditions: salmonella enterica subsp. enterica serovar typhimurium; procedure, shortened: as §2
[19] = test system: Leishmania amazonensis; test: Leishmanicidal activity against axenic amastigote stage of Leishmania amazonensis MHOM/BR/76/LTB-012 assessed as growth inhibition after 72 hrs by MTT assay; assay type: functional, organism-based; conditions: MHOM/BR/76/LTB-012, 72 h
Procedure, shortened: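 L. amazonensis axenic amastigotes (MHOM/BR/76/LTB-012), weekly passages in MAA/20 at 32 °C, 5% CO2. Seeded in 96-well plates; compounds in DMSO at 100 to 1 final, 72 h. MTT added for 4 h, stopped with 50% isopropanol–10% SDS, 30 min agitation at room temperature, A570. Triplicate; % inhibition versus control, IC50 from several concentrations.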

[20] = test system: Salmonella typhimurium; test: Mutagenicity in Salmonella typhimurium TA98 at 6.2 to 500 ug/plate in absence of S9 fraction; assay type: toxicity, organism-based; conditions: salmonella enterica subsp. enterica serovar typhimurium; procedure, shortened: as §2
[21] = Selectivity index, ratio of IC50 for mouse J774.1 cells to IC50 for axenic amastigote stage of Leishmania amazonensis MHOM/BR/76/LTB-012; assay type: toxicity; conditions: read-out: Ratio IC50
[22] = Ratio of compound IC50 to amphotericin B IC50 for mouse J774.1 cells; assay type: ADME; conditions: read-out: Ratio IC50
[23] = test system: Salmonella typhimurium; test: Mutagenicity in Salmonella typhimurium TA98 at 6.2 to 500 ug/plate in presence of S9 fraction; assay type: toxicity, organism-based; conditions: salmonella enterica subsp. enterica serovar typhimurium; procedure, shortened: as §2

SMILES | Stability [1] | Stability [2] | Selectivity Index [3] | Stability [4] | Stability [5] | MIC [6] [µM] | selectivity ratio [7] | IC50 [8] [µM] | IC50 [9] [µM] | Stability [10] | IC50 [11] [µM] | selectivity ratio [13] | further results
O=C(N/N=C/c1ccc2no[n+]([O-])c2c1)c1cccnc1 | Stable | Stable | 0.7 | Stable | Stable | 44.2 (≈ 12.5 µg/mL) | < 0.9 | 35.5 | 31 | Stable | > 35.3 |  | 
Cc1nc2ccccn2c1C(=O)N/N=C/c1c(-c2ccccc2)no[n+]1[O-] |  | Stable | 3.2 | Stable | Stable | 17.3 (≈ 6.27 µg/mL) | 62 | 5 | 56.2 | Stable | 0.91 | 12 | Activity [12]: Non-toxic; Activity [14]: Non-toxic
O=C(N/N=C/c1c(-c2ccccc2)no[n+]1[O-])c1ccncc1 | Stable | Stable | >667 | Stable | Stable | 0.6 (≈ 0.186 µg/mL) | > 63 | 11 | > 400 | Stable | 6.4 | 2.5 | Activity [15]: Non-toxic; Activity [16]: Non-toxic
CC1CS(=O)(=O)CCN1/N=C/c1ccc([N+](=O)[O-])o1 (stereo not given) [NIFURTIMOX] |  |  |  |  |  |  | 27 |  |  |  | 10.4 | 7.7 | 
O=C(N/N=C/c1c(-c2ccccc2)no[n+]1[O-])c1ccc2c(c1)OCO2 | Stable | Stable | <2 | Stable | Stable | > 71 | > 5 | 50 | 162 | Stable | < 30.7 |  | Activity [12]: Non-toxic; Activity [14]: Non-toxic
O=C(N/N=C/c1ccc2no[n+]([O-])c2c1)c1ccncc1 | Stable | Stable | 385 | Stable | Stable | 0.35 (≈ 0.0991 µg/mL) | 24 | 33.4 | 135 | Stable | 5.6 | 2.5 | Activity [17]: Toxic; Activity [18]: Toxic
COc1cc(/C=N/NC(=O)c2no[n+]([O-])c2C)ccc1O |  |  |  |  |  | > 85.6 |  |  | > 400 |  |  |  | IC50 [19]: 1.7 µM; Activity [20]: Non-toxic; selectivity ratio [21]: > 235; selectivity ratio [22]: 50; Activity [23]: Non-toxic
